ChEMBL document CHEMBL4837188, “Identification of Novel Tricyclic Benzo[1,3]oxazinyloxazolidinones as Potent Antibacterial Agents with Excellent Pharmacokinetic Profiles against Drug-Resistant Pathogens” (J Med Chem, 2021)
Converted amounts (≈) assume the structure as drawn.

Tests used:
[1] = system: Staphylococcus capitis; assay: Antibacterial activity against linezolid resistant Staphylococcus capitis assessed as bacterial growth inhibition after 18 hrs by broth microdilution method; type: functional
[2] = Metabolic stability in pooled human liver microsomes assessed as substrate remaining in presence of NADPH incubated for 30 mins by LC-MS analysis; type: ADME, Microsome; conditions: read-out: Stabilty
Summary of the method: (§1)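 Microsomes from male CD-1 mouse or pooled human, 1 mg/mL protein in 0.05 M phosphate buffer pH 7.4. Compound at final 0.1 μM with DMSO cosolvent. Incubated at 37 °C with 1 mM NADPH, or with buffer in place of NADPH. Sampled at 0 and 30 min and quenched with acetonitrile. LC−MS measurement; substrate remaining at 30 min normalized to time zero.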

[3] = AUC (0 to t) in BALB/c mouse at 1 mg/kg, iv measured upto 24 hrs by LC-MS/MS analysis; type: ADME, organism-based; parameters: route intravenous, dose 1 mg/kg, time <=24; conditions: in vivo
Summary of the method: (§2)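 Female BALB/c mice, 16−21 g, three per route. Oral dosing at 10 mg/kg as a 5 mg/mL suspension in 0.5% carboxymethyl cellulose. IV dosing at 1 mg/kg as a 1 mg/mL solution in 10% DMSO/50% PEG400/40% water. Blood sampled 15 min to 24 h after oral dosing and 5 min to 24 h after iv. LC/MS/MS quantification in ESI positive mode. Noncompartmental analysis; F = (AUCpo×dose_iv)/(AUCiv×dose_po)×100%.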

[4] = biological target: T1, Amine oxidase [flavin-containing] A (Homo sapiens, UniProt P21397); assay: Inhibition of MAO-A (unknown origin) using kynuramine as substrate preincubated for 5 mins with substrate followed by enzyme addition and measured after 15 mins by LC-MS/MS analysis
T1 sequence (P21397 whole entry): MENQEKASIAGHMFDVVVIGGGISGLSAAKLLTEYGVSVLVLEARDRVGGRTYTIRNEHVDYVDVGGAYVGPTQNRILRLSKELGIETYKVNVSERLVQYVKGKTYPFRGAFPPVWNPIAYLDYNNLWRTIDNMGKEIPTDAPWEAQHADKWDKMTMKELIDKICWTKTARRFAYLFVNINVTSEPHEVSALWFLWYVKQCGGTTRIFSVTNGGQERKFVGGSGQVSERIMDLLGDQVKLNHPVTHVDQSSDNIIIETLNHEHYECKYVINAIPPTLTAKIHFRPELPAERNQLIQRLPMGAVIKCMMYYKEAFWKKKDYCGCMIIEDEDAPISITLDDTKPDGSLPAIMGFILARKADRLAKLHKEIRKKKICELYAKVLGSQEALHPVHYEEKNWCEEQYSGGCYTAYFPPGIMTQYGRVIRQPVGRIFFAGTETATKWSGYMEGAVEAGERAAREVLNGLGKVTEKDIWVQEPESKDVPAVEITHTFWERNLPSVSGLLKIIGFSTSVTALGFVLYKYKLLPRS
Summary of the method: (§3)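 Recombinant MAO-A (0.01 mg/mL working solution) or MAO-B (0.04 mg/mL working solution) in phosphate buffer. Kynuramine 40 μM working solution. Compound or DMSO preincubated with substrate for 5 min at 37 °C; enzyme then added and incubated 15 min at 37 °C. Reaction quenched. Product 4-hydroxyquinoline (printed as 4-hydroxyquinolinol) measured by LC−MS/MS. Six concentrations in 4-fold dilutions; IC50 from % inhibition versus vehicle.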

[5] = Cmax in BALB/c mouse at 1 mg/kg, iv measured upto 24 hrs by LC-MS/MS analysis; type: ADME, organism-based; parameters: route intravenous, dose 1 mg/kg, time <=24; conditions: in vivo; summary of the method: as §2
[6] = system: Enterococcus faecium; assay: Antibacterial activity against linezolid resistant Enterococcus faecium 13549 assessed as bacterial growth inhibition after 18 hrs by broth microdilution method; type: functional
[7] = system: Staphylococcus aureus; assay: Antibacterial activity against methicillin resistant Staphylococcus aureus assessed as bacterial growth inhibition after 18 hrs by broth microdilution method; type: functional
[8] = system: Bacillus subtilis; assay: Antibacterial activity against Bacillus subtilis 168 assessed as inhibition of bacterial growth incubated for 18 hrs by broth microdilution method; type: functional
Summary of the method: (§4)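 Broth microdilution in 96-well plates. Media: cation-adjusted Mueller−Hinton broth for S. aureus, brain heart infusion for VRE, Mueller−Hinton broth for the other strains. Incubated at 37 °C for 18 h, then A600 read. Percent growth inhibition calculated against 1% DMSO vehicle.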

[9] = system: Staphylococcus aureus; assay: Antibacterial activity against vancomycin intermediate Staphylococcus aureus assessed as bacterial growth inhibition after 18 hrs by broth microdilution method; type: functional
[10] = MRT (0 to infinity) in BALB/c mouse at 1 mg/kg, iv measured upto 24 hrs by LC-MS/MS analysis; type: ADME, organism-based; conditions: in vivo; summary of the method: as §2
[11] = system: Enterococcus faecalis; assay: Antibacterial activity against linezolid resistant Enterococcus faecalis assessed as bacterial growth inhibition after 18 hrs by broth microdilution method; type: functional
[12] = AUC (0 to t) in BALB/c mouse at 10 mg/kg, po measured upto 24 hrs by LC-MS/MS analysis; type: ADME, organism-based; parameters: route oral, dose 10 mg/kg, time <=24; conditions: in vivo; summary of the method: as §2
[13] = system: Enterococcus faecalis; assay: Antibacterial activity against Enterococcus faecalis ATCC 29212 assessed as bacterial growth inhibition after 18 hrs by broth microdilution method; type: functional; summary of the method: as §4
[14] = Cmax in BALB/c mouse at 10 mg/kg, po measured upto 24 hrs by LC-MS/MS analysis; type: ADME, organism-based; parameters: route oral, dose 10 mg/kg, time <=24; conditions: in vivo; summary of the method: as §2
[15] = Metabolic stability in CD-1 mouse liver microsomes incubated for 30 mins by LC-MS analysis; type: ADME, Microsome; conditions: CD-1, mouse, liver microsomes, read-out: Stabilty; summary of the method: as §1
[16] = biological target: T2, Amine oxidase [flavin-containing] B (Homo sapiens, UniProt P27338); assay: Inhibition of MAO-B (unknown origin) using kynuramine as substrate preincubated for 5 mins with substrate followed by enzyme addition and measured after 15 mins by LC-MS/MS analysis; summary of the method: as §3
T2 sequence (P27338 whole entry): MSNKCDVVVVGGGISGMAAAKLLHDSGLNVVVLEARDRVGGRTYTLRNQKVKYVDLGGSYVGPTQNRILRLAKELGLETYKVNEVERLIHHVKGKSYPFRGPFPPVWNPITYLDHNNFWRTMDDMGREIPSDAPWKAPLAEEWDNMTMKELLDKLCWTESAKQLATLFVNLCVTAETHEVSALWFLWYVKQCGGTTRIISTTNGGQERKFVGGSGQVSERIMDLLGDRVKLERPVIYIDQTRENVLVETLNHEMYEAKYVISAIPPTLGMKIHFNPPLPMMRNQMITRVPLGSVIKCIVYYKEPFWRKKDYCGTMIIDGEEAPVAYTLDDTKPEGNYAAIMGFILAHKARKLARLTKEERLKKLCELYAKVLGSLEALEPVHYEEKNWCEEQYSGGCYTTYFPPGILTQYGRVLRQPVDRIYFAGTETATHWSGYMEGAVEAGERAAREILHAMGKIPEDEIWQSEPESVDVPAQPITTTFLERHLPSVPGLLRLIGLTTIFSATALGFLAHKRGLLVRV

[17] = system: Escherichia coli; assay: Antibacterial activity against Escherichia coli 25922 assessed as inhibition of bacterial growth incubated for 18 hrs by broth microdilution method; type: functional; conditions: ATCC 25922; summary of the method: as §4
[18] = Clearance in BALB/c mouse at 1 mg/kg, iv measured upto 24 hrs by LC-MS/MS analysis; type: ADME, organism-based; conditions: in vivo; summary of the method: as §2
[19] = Apparent volume of distribution in BALB/c mouse at 1 mg/kg, iv measured upto 24 hrs by LC-MS/MS analysis; type: ADME, organism-based; conditions: in vivo, read-out: Vz; summary of the method: as §2
[20] = system: Staphylococcus epidermidis; assay: Antibacterial activity against methicillin resistant Staphylococcus epidermidis assessed as bacterial growth inhibition after 18 hrs by broth microdilution method; type: functional

Compound CC(=O)NC[C@@H]1OC(=O)N2Cc3cc(-c4ccc(C#N)nc4)c(F)cc3O[C@@H]12 has an MIC [1] of 2 µg/mL (≈ 5.23 µM), a remaining at 0.5 h [2] of 118% and an AUC(0-t) at 24 h [3] of 6080 ng·h/mL. The IC50 [4] was greater than 50 µM, the Cmax [5] was 1790 ng/mL and the MIC [6] was 2 µg/mL (≈ 5.23 µM). The MIC [7] was 0.25 µg/mL (≈ 0.654 µM), the MIC [8] was 0.125 µg/mL (≈ 0.327 µM) and the MIC [9] was 0.25 µg/mL (≈ 0.654 µM). It also gave an MRT inf [10] of 4.71 h, an MIC [11] of 1 µg/mL (≈ 2.62 µM) and an AUC(0-t) at 24 h [12] of 77600 ng·h/mL. For the same compound, the MIC [13] was 0.5 µg/mL (≈ 1.31 µM), the Cmax [14] was 10300 ng/mL and the remaining at 0.5 h [15] was 108%. For the same compound, the IC50 [16] was 6.07 µM, the MIC [17] was greater than 64 µg/mL and the clearance [18] was 2.71 mL/min/kg. The Vd [19] was 0.762 L/kg and the MIC [20] was 1 µg/mL (≈ 2.62 µM).
